From ChEMBL document CHEMBL3400039, “Design, synthesis and in vitro cell-based evaluation of the anti-cancer activities of hispolon analogs” (Bioorg Med Chem, 2015)
Calls of active or inactive are those of the source. The rule behind the calls is not given here.

Tests used:
PC-3 = experiment: Cytotoxicity against human PC3 cells at 100 uM after 72 hrs by MTT assay; type: functional, cell-based
How it was run: (§1)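 Cells kept as adherent monolayers in DMEM with 10% FBS, 37°C, 5% CO2. Trypsin-harvested, seeded at 5 × 10^3 cells/well, then exposed to compound at 0.1 to 100 µM for 72 h. MTT (4 mg/ml) added for 4 h, formazan dissolved in DMSO, absorbance read at 570 nm. At least three experiments, each in triplicate; mean±SD.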

DU-145 [1] = experiment: Cytotoxicity against human DU145 cells at 100 uM after 72 hrs by MTT assay; type: functional, cell-based; how it was run: as §1
HCT-116 = experiment: Cytotoxicity against human HCT116 cells at 100 uM after 72 hrs by MTT assay; type: functional, cell-based; how it was run: as §1
S1 = experiment: Cytotoxicity against human S1 cells at 100 uM after 72 hrs by MTT assay; type: functional, cell-based; how it was run: as §1
MCF7 [2] = experiment: Cytotoxicity against human MCF7 cells at 100 uM after 72 hrs by MTT assay; type: functional, cell-based; how it was run: as §1
MDA-MB-231 [3] = experiment: Cytotoxicity against human MDA-MB-231 cells at 100 uM after 72 hrs by MTT assay; type: functional, cell-based; how it was run: as §1
MDCK [4] = experiment: Cytotoxicity against MDCK cells at 100 uM after 72 hrs by MTT assay; type: cell-based, Canis lupus familiaris; settings: dog; how it was run: as §1
[5] = Cytotoxicity against mouse NIH/3T3 cells at 100 uM after 72 hrs by MTT assay; type: cell-based; settings: nih3t3, 72 h; how it was run: as §1
HEK293 [6] = experiment: Cytotoxicity against HEK293 cells expressing pcDNA3.1 at 100 uM after 72 hrs by MTT assay; type: cell-based; settings: human, hek293, 72 h; how it was run: as §1
[7] = Cytotoxicity against human PC3 cells after 72 hrs by MTT assay; type: functional, cell-based; settings: PC-3, 72 h; how it was run: as §1
[8] = Cytotoxicity against human HCT116 cells after 72 hrs by MTT assay; type: functional, cell-based; settings: HCT-116, 72 h; how it was run: as §1
[9] = Cytotoxicity against human S1 cells after 72 hrs by MTT assay; type: functional, cell-based; settings: S1, 72 h; how it was run: as §1
MDA-MB-231 [10] = experiment: Cytotoxicity against human MDA-MB-231 cells after 72 hrs by MTT assay; type: functional, cell-based; settings: MDA-MB-231, 72 h; how it was run: as §1
MDCK [11] = experiment: Cytotoxicity against MDCK cells after 72 hrs by MTT assay; type: cell-based; settings: Canis lupus familiaris; how it was run: as §1
[12] = Cytotoxicity against mouse NIH/3T3 cells after 72 hrs by MTT assay; type: cell-based; settings: NIH3T3, 72 h; how it was run: as §1
HEK293 [13] = experiment: Cytotoxicity against HEK293 cells expressing pcDNA3.1 after 72 hrs by MTT assay; type: cell-based; settings: Homo sapiens, HEK293, 72 h; how it was run: as §1
HEK293 [14] = experiment: Cytotoxicity against HEK293 cells expressing ABCB1 after 72 hrs by MTT assay; type: functional, cell-based; settings: Homo sapiens, HEK293, 72 h; how it was run: as §1
HEK293 [15] = experiment: Resistance index, ratio of IC50 for HEK293 cells expressing ABCB1 to IC50 for HEK293 cells expressing pcDNA3.1; set-up: species or system Homo sapiens
How it was run: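 Fold resistance is the IC50 in P-glycoprotein-overexpressing HEK293/ABCB1 cells divided by the IC50 in empty-vector HEK293/pcDNA3.1 cells. IC50s from the 72 h MTT assay; paclitaxel was the positive-control ABCB1 substrate.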

DU-145 [16] = experiment: Cytotoxicity against human DU145 cells after 72 hrs by MTT assay; type: functional, cell-based; settings: DU-145, 72 h; how it was run: as §1
MCF7 [17] = experiment: Cytotoxicity against human MCF7 cells after 72 hrs by MTT assay; type: functional, cell-based; settings: MCF7, 72 h; how it was run: as §1

SMILES	Activity (PC-3)	Activity (DU-145 [1])	Activity (HCT-116)	Activity (S1)	Activity (MCF7 [2])	Activity (MDA-MB-231 [3])	Activity (MDCK [4])	Activity [5]	Activity (HEK293 [6])	IC50 [7] [µM]	IC50 [8] [µM]	IC50 [9] [µM]	IC50 (MDA-MB-231 [10]) [µM]	IC50 (MDCK [11]) [µM]	IC50 [12] [µM]	IC50 (HEK293 [13]) [µM]	IC50 (HEK293 [14]) [µM]	Ratio IC50 (HEK293 [15])	IC50 (DU-145 [16]) [µM]	IC50 (MCF7 [17]) [µM]
COc1ccc(CCC(=O)CC(C)=O)cc1	inactive	inactive	inactive	inactive	inactive	inactive	Non-toxic	Non-toxic	Non-toxic											
Cc1cc(/C=C/c2ccc(O)cc2)[nH]n1										48.1	38.8	32.9	23.2	80	59.2	77.4	68.9	0.9		
CC(=O)CC(=O)CCc1ccc(O)cc1	inactive	inactive	inactive	inactive	inactive	inactive	Non-toxic	Non-toxic	Non-toxic											
COc1ccc(CCc2cc(C)n[nH]2)cc1OC	inactive	inactive	inactive	inactive	inactive	inactive	Non-toxic	Non-toxic	Non-toxic											
CC(=O)/C=C(O)/C=C/c1ccc(O)c(O)c1 [HISPOLON]										12.9	5.2	8.4	32.2	36.2	51.2	7.3	9.6	1.3	28.6	7.9
COc1ccc(/C=C/c2cc(C)no2)cc1OC										> 100	87.4	> 100		44.7	93.2	63.2	77.8	1.2	> 100	> 100
COc1ccc(CCc2cc(C)no2)cc1OC	inactive	inactive	inactive	inactive	inactive	inactive	Non-toxic	Non-toxic	Non-toxic											
COc1ccc(/C=C/c2cc(C)no2)cc1										> 100	22.4	76.4		70.2	> 100	58.3	66.3	1.1	> 100	> 100
Cc1cc(/C=C/c2ccc(O)c(O)c2)[nH]n1										23.2		55.3		> 100	88.4	29.7	39.4	1.3	33.1	
COc1cc(CCc2cc(C)n[nH]2)ccc1O	inactive	inactive	inactive	inactive	inactive	inactive	Non-toxic	Non-toxic	Non-toxic											
CC(=O)O[C@H]1C(=O)[C@@]2(C)[C@H]([C@H](OC(=O)c3ccccc3)[C@]3(O)C[C@H](OC(=O)[C@H](O)[C@@H](NC(=O)c4ccccc4)c4ccccc4)C(C)=C1C3(C)C)[C@]1(OC(C)=O)CO[C@@H]1C[C@@H]2O [PACLITAXEL]																0.04	0.36	9		
COc1ccc(CCc2cc(C)no2)cc1	inactive	inactive	inactive	inactive	inactive	inactive	Non-toxic	Non-toxic	Non-toxic											
Cc1cc(/C=C/c2ccc(O)cc2)on1										50.2	67.9	44.2	55.5	58.3	88.5			1	67.2	
CC(=O)CC(=O)/C=C/c1ccc(O)cc1										20.2	36.5	10.6	6.8	30.6	18.9		11.6	1.1	8.8	
COc1ccc(/C=C/c2cc(C)n[nH]2)cc1OC										12.6	51.3	22.4	38.8	54.1	68.4		33.2	1.4	18.5	
COc1cc(CCc2cc(C)no2)ccc1O	inactive	inactive	inactive	inactive	inactive	inactive	Non-toxic	Non-toxic	Non-toxic											
COc1ccc(/C=C/C(=O)CC(C)=O)cc1OC										8.9	4.7	9.3	43.1	9.9	18.1	8.2	10.6	1.3	8.2	10.6
Cc1cc(CCc2ccc(O)cc2)on1	inactive	inactive	inactive	inactive	inactive	inactive	Non-toxic	Non-toxic	Non-toxic											
COc1ccc(CCC(=O)CC(C)=O)cc1OC	inactive	inactive	inactive	inactive	inactive	inactive	Non-toxic	Non-toxic	Non-toxic											
COc1ccc(/C=C/C(=O)CC(C)=O)cc1										15.8	11.9	44.6	25	41.6	48.2	18.7	16.3	0.9	9.1	
COc1cc(/C=C/c2cc(C)no2)ccc1O										20.9	33.4	50.5	34.6	29.8	> 100	36.2	41.3	1.1	28.9	
COc1cc(/C=C/c2cc(C)[nH]n2)ccc1O										16.5	78.8	29.4	67	35.4	66.3	47.7	45.2	0.9	32.2	
Cc1cc(/C=C/c2ccc(O)c(O)c2)on1										3.3	5.3	7.9	8.9		26.2	13	11.8	0.9	10.5	6.3
COc1ccc(/C=C/c2cc(C)n[nH]2)cc1										8.9	9.4	8.4	10.7		19.9	12.9	16.5	1.3		9.7
Cc1cc(CCc2ccc(O)cc2)[nH]n1	inactive	inactive	inactive	inactive	inactive	inactive	Non-toxic	Non-toxic	Non-toxic											
COc1ccc(CCc2cc(C)n[nH]2)cc1	inactive	inactive	inactive	inactive	inactive	inactive	Non-toxic	Non-toxic	Non-toxic											
